Our source for the AUC, Tmax and Cmax values is ChEMBL document CHEMBL1142156, “Pharmacokinetic interaction between voriconazole and methadone at steady state in patients on methadone therapy” (Antimicrob Agents Chemother, 2007).

Usually AUC stands for the area under the concentration-time curve, a measure of exposure. A lower AUC goes with low exposure. One may read the Tmax as the time from dosing to the highest level. The Cmax is the maximum level reached in the sampled fluid or tissue.

Holding throughout (type): ADME, organism-based
The nature of data set [1]: AUC (0-24h) in opiate abstinence syndrome patient at 30 to 100 mg, po QD after 2 days. The note with it: human, plasma. Put shortly:
(§1)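 Male patients on individualized once-daily methadone (30-100 mg) sampled on day 2, before any coadministration. Plasma taken at 1, 2, 3, 4, 6, 8, 10, 12, 16 and 24 h postdose. (R)- and (S)-methadone quantified by chiral LC-MS/MS (range 5 to 500 ng/ml per enantiomer). Noncompartmental analysis: Cmax/Tmax observed, AUC0-24 by linear/log-trapezoidal method. Normalized lines scaled to a 100-mg dose.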

Data set [2] is described as follows: Dose normalized Tmax in opiate abstinence syndrome patient at 30 to 100 mg, po QD after 2 days. As to conditions: human, in vivo. In short, it runs like this:
as §1

Data set [3] has as its system Homo sapiens. The data set is described as follows: Dose normalized AUC (0-24h) in opiate abstinence syndrome patient at 30 to 100 mg, po QD after 2 days. As to conditions: in vivo. Put shortly:
as §1

Data set [4] concerns Homo sapiens. The data set can be described thus: Dose normalized Cmax in opiate abstinence syndrome patient at 30 to 100 mg, po QD after 2 days. The note with it: in vivo, 48 h. Put shortly:
as §1

A short description of data set [5]: Cmax in opiate abstinence syndrome patient at 30 to 100 mg, po QD after 2 days. The note with it: human, in vivo. Put shortly: as §1

Consider `CCC(=O)C(C[C@H](C)N(C)C)(c1ccccc1)c1ccccc1` [ESMETHADONE], for which the AUC in data set [1] came out at 4030 ng·h/mL; with Homo sapiens [3], 5730 ng·h/mL. The time of peak concentration (Tmax) in data set [2] was 1 h. For the same compound, the Cmax is 366 ng/mL in the data set with Homo sapiens [4] and 287 ng/mL in data set [5].
Turning to `CCC(=O)C(C[C@@H](C)N(C)C)(c1ccccc1)c1ccccc1` [LEVOMETHADONE], the results for the AUC (in data set [1]; in the data set with Homo sapiens [3]) were 4300 ng·h/mL and 5540 ng·h/mL, respectively. The Tmax in data set [2] came out at 1 h. Also, the Cmax in the data set on Homo sapiens [4] stood at 322 ng/mL; in data set [5], 256 ng/mL.
